Legend:
Format in all cases: biochemical, Prunus dulcis
[1] = test system: sweet almond β-glucosidase; assay: KM as Ki from inhibition of pNPG hydrolysis at […] nm; details: pH 6.3, 0.01 M MES, 0.01 M NaCl, 4.6% v/v DMSO, 25°C; kcat calculated from kcat/KM and KM
[2] = test system: sweet almond β-glucosidase; assay: initial velocity, stopped assay, glucose by hexokinase / G6PDH; details: pH 6.3, 0.01 M MES, 0.01 M NaCl, 4.6% v/v DMSO, 25°C, H2O
In short: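 Chromatographically purified almond enzyme (65 kD), diluted from stock in 0.01 M MES/0.01 M NaCl pH 6.3, added to about 2 μg/mL to start the reaction at 25.0 °C. Thioglucoside substrate came from DMSO stock. Aliquots were withdrawn and glucose measured by coupled yeast hexokinase/L. mesenteroides G6PDH (10 mM ATP, 5 mM MgSO4, 1 mM NAD+, pH 7.5), reading NADH at 340 nm. Km came from non-linear Michaelis-Menten fit.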

[3] = biological target: sweet almond β-glucosidase; assay: inhibition of pNPG hydrolysis, p-nitrophenolate at […] nm; details: pNPG about 0.1 mM, pH 6.3, 25°C; not detectably hydrolysed
[4] = test system: sweet almond β-glucosidase; assay: p-nitrophenolate absorbance at […] nm; details: pH 6.3, 0.01 M MES, 0.01 M NaCl, 4.6% v/v DMSO, 25°C

Work on `Cn1c(S[C@@H]2O[C@H](CO)[C@@H](O)[C@H](O)[C@H]2O)nc2ccccc21` [GlcS(N-Me)Biz, 1'-methylbenzimidazol-2'-yl 1-thio-β-D-glucopyranoside] yielded a Km [1] of 47000 µM.
For `OC[C@H]1O[C@@H](Sc2nc3ccccc3[nH]2)[C@H](O)[C@@H](O)[C@@H]1O` [GlcSBiz, 2'-benzimidazolyl 1-thio-β-D-glucopyranoside], the Km [2] was 2500 µM.
Compound `OC[C@H]1O[C@@H](Sc2nc3ccccc3o2)[C@H](O)[C@@H](O)[C@@H]1O` [GlcSBox, 2-benzoxazolyl 1-thio β-D-glucopyranoside] has a Km [1] of 2700 µM.
`OC[C@H]1O[C@@H](SC2=NCCS2)[C@H](O)[C@@H](O)[C@@H]1O` [GlcSTaz, 2-thiazolinyl1-thio-β-D-glucopyranoside] was tested, and the Ki [3] was 8.7 mM.
`O=[N+]([O-])c1ccc(O[C@@H]2O[C@H](CO)[C@@H](O)[C@H](O)[C@H]2O)cc1` [pNPG, p-nitrophenyl β-D-glucopyranoside] gave a Km [4] of 2500 µM.
